From ChEMBL document CHEMBL1144528, “Synthesis of 8-thiabicyclo[3.2.1]octanes and their binding affinity for the dopamine and serotonin transporters” (Bioorg Med Chem, 2007)

Legend:
Transporter = Transporter (Macaca mulatta, UniProt Q7JHP9); experiment: Displacement of [3H]WIN-35428 from DAT in rhesus monkey caudate-putamen; assay type: tissue-based
Method in brief: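 Rhesus or cynomolgus caudate-putamen membranes (4 mg original wet weight/mL) in 50 mM Tris·HCl pH 7.4, 100 mM NaCl. Incubated 2 h at 0-4 °C with 0.3 nM [3H]WIN35,428 and a range of drug concentrations. Filtered on 0.1% BSA-soaked glass fibre filters and scintillation counted. Nonspecific binding defined with 30 μM (-)-cocaine. IC50 is the mean of ≥2 experiments in different brains, each in triplicate.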

[1] = molecular target: Sodium-dependent serotonin transporter (Macaca mulatta, UniProt Q9MYX0); experiment: Displacement of [3H]citalopram from SERT in rhesus monkey caudate-putamen; assay type: tissue-based
Method in brief: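 Caudate-putamen membranes from rhesus or cynomolgus monkey (4 mg original wet weight/mL) in 50 mM Tris·HCl pH 7.4 with 100 mM NaCl. Incubated with 1 nM [3H]citalopram and a range of test drug concentrations for 2 h at 0-4 °C. Filtered over glass fibre filters pre-soaked in 0.1% polyethyleneimine, then scintillation counted. IC50 is the mean of ≥2 independent experiments in different brains, each in triplicate.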

Macaca mulatta = species on record: Macaca mulatta; experiment: Selectivity for rhesus monkey DAT over rhesus monkey SERT
Method in brief: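 Ratio of SERT IC50 ([3H]citalopram binding) to DAT IC50 ([3H]WIN35,428 binding), both measured in monkey caudate-putamen membranes.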

Chain of Transporter (Q7JHP9 whole entry): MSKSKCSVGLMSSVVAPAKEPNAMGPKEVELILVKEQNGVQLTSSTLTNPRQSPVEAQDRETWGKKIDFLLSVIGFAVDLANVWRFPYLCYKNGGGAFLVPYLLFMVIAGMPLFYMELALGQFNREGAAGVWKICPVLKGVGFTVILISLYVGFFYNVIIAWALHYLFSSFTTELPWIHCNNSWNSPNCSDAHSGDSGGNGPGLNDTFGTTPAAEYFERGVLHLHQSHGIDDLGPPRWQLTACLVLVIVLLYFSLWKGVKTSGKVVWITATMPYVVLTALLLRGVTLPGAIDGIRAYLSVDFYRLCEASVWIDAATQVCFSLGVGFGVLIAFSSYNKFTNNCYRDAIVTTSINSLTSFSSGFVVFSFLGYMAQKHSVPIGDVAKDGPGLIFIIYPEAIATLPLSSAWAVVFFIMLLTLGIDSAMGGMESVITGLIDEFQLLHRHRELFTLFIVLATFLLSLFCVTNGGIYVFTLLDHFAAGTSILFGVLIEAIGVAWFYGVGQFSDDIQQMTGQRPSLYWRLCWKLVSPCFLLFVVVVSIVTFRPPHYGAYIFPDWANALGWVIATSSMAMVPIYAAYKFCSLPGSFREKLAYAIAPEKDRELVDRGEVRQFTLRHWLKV
Chain of Sodium-dependent serotonin transporter (Q9MYX0 whole entry): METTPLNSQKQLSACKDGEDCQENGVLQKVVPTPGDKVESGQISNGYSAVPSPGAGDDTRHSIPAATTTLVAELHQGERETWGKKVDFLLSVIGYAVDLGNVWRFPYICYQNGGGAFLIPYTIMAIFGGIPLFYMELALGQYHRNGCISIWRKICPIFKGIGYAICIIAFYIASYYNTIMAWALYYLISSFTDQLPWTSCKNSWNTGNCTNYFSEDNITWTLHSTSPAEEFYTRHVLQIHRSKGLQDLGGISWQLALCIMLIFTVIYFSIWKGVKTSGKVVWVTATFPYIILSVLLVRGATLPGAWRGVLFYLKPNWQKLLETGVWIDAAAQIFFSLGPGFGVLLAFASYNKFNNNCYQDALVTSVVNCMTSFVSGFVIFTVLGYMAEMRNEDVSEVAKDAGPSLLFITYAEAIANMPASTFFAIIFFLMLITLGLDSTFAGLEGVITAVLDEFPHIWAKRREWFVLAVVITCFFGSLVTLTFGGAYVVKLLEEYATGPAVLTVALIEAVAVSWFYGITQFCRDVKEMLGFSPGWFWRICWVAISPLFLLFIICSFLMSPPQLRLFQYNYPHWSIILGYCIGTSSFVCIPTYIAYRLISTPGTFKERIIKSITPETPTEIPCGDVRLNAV

Structure (SMILES)	IC50 (Transporter) [nM]	IC50 [1] [nM]	Ratio IC50 (Macaca mulatta)
COC(=O)C1=C(c2ccc(Cl)c(Cl)c2)CC2CC[C@H]1S2	2.5	2600	1040
COC(=O)C1=C(c2ccc(I)cc2)CC2CCC1S2 (configuration not stated)	6.7	> 8000	> 1300
COC(=O)C1=C(c2ccc(Cl)c(Cl)c2)CC2C[C@@H](O)[C@@H]1N2C	265	1590	–
COC(=O)[C@@H]1C2CCC(C[C@@H]1c1ccc(Br)cc1)S2 (some centres not stated)	6	14	2.3
COC(=O)[C@H]1[C@@H](c2ccc(Cl)c(Cl)c2)CC2CC[C@H]1S2	2	3	1.5
COC(=O)C1=C(c2ccc(Cl)cc2)CC2CCC1S2 (configuration not stated)	13	> 10000	> 770
COC(=O)C1=C(c2ccc(Cl)c(Cl)c2)CC2C[C@@H](O)[C@H]1N2C	7.4	5370	–
COC(=O)[C@@H]1[C@H]2[C@H](O)CC(C[C@@H]1c1ccc(Cl)c(Cl)c1)N2C	0.3	15	50
COC(=O)[C@@H]1[C@H]2[C@H](O)CC(C[C@H]1c1ccc(Cl)c(Cl)c1)N2C	0.76	1220	1610
COC(=O)[C@H]1[C@@H](c2ccc(Cl)c(Cl)c2)CC2CC[C@H]1O2	3.3	4.7	1.4
COC(=O)C1=C(c2ccc(Cl)c(Cl)c2)CC2CCC1C2 (configuration not stated)	7.1	5160	727
COC(=O)[C@@H]1C2CCC(C[C@@H]1c1ccc(Cl)c(Cl)c1)O2 (some centres not stated)	3.3	6.5	2
COC(=O)[C@@H]1C2CCC(C[C@H]1c1ccc(Cl)c(F)c1)[S+]2[O-] (some centres not stated)	17	> 14000	> 824
COC(=O)C1=C(c2ccc(Cl)c(Cl)c2)CC2CC[C@@H]1N2C	490	1900	4
COC(=O)[C@@H]1C2CCC(C[C@H]1c1ccc(Cl)cc1)S2 (some centres not stated)	11	1000	> 91
COC(=O)C1=C(c2ccc(Cl)c(F)c2)CC2CCC1S2 (configuration not stated)	10	> 50000	> 5000
COC(=O)[C@@H]1C2CCC(C[C@H]1c1ccc(F)c(Cl)c1)S2 (some centres not stated)	7.1	480	68
COC(=O)C1=C(c2ccc(Cl)c(Cl)c2)CC2CC[C@H]1N2C	1.2	867	723
COC(=O)[C@H]1[C@@H](c2ccc(Cl)c(Cl)c2)CC2CC[C@H]1N2C	1.1	2.5	2.2
COC(=O)C1=C(c2ccc(F)c(Cl)c2)CC2CCC1S2 (configuration not stated)	7.6	> 6000	> 789
COC(=O)[C@@H]1C2CCC(C2)C[C@@H]1c1ccc(Cl)c(Cl)c1 (some centres not stated)	9.6	33	3.4
COC(=O)C1=C(c2ccc(Br)cc2)CC2CCC1S2 (configuration not stated)	9.1	> 25000	> 2750
COC(=O)[C@@H]1C2CCC(C[C@H]1c1ccc(Cl)c(F)c1)S2 (some centres not stated)	7	702	100
COC(=O)[C@@H]1[C@H]2CCC(C[C@H]1c1ccc(Cl)c(Cl)c1)N2C	0.4	27	68
COC(=O)[C@@H]1C2CCC(C[C@@H]1c1ccc(Cl)c(Cl)c1)S2 (some centres not stated)	5.7	8	1.5
COC(=O)[C@@H]1C2CCC(C[C@@H]1c1ccc(F)c(F)c1)S2 (some centres not stated)	32	235	7
COC(=O)C1=C(c2ccc(Cl)c(Cl)c2)CC2CC[C@@H]1S2	5	4000	800
COC(=O)[C@@H]1C2CCC(C[C@@H]1c1ccc(Cl)c(Cl)c1)[S+]2[O-] (some centres not stated)	5.3	120	23
